Data reported in ChEMBL document CHEMBL4145690, “Rational Design and Structure Validation of a Novel Peptide Inhibitor of the Adenomatous-Polyposis-Coli (APC)-Rho-Guanine-Nucleotide-Exchange-Factor-4 (Asef) Interaction” (J Med Chem, 2018).
pIC50, pKd: −log10 of the molar value. Values belong to the compound of their own block, whether it stands above or below them. The source made the active and inactive calls. The calls are words filed in the database; no cut-off is given here. *1 amine or outer side, *2 acyl side, *3 side chain or, on linkers, in order; H or OH if unused. Where a SMILES comes first, the peptide text is derived from it. [ ]: non-standard residue; d: D form. The star is where a group is joined. X4 = O=C(C1(N[*:1])C[C@@H]2CC[C@H]1C2)[*:2]; X3 = O=C(c1cc2c(s1)CN([*:1])CC2)[*:2]; X2 = C=C(Br)C[C@H](N[*:1])C(=O)[*:2]; tBuAla = CC(C)(C)C[C@H](N)C(=O)O; hLeu = CC(C)CC[C@H](N)C(=O)O; Cbz = O=C(OCc1ccccc1)*

What was measured:
[1] = biological target: T1, Adenomatous polyposis coli protein (Homo sapiens, UniProt P25054); assay: Binding affinity to APC protein (303 to 739 residues) (unknown origin) incubated for 60 mins followed by probe addition and measured after 60 mins by competitive fluorescence polarization assay
T1 sequence (P25054 whole entry, the tested form may be a part): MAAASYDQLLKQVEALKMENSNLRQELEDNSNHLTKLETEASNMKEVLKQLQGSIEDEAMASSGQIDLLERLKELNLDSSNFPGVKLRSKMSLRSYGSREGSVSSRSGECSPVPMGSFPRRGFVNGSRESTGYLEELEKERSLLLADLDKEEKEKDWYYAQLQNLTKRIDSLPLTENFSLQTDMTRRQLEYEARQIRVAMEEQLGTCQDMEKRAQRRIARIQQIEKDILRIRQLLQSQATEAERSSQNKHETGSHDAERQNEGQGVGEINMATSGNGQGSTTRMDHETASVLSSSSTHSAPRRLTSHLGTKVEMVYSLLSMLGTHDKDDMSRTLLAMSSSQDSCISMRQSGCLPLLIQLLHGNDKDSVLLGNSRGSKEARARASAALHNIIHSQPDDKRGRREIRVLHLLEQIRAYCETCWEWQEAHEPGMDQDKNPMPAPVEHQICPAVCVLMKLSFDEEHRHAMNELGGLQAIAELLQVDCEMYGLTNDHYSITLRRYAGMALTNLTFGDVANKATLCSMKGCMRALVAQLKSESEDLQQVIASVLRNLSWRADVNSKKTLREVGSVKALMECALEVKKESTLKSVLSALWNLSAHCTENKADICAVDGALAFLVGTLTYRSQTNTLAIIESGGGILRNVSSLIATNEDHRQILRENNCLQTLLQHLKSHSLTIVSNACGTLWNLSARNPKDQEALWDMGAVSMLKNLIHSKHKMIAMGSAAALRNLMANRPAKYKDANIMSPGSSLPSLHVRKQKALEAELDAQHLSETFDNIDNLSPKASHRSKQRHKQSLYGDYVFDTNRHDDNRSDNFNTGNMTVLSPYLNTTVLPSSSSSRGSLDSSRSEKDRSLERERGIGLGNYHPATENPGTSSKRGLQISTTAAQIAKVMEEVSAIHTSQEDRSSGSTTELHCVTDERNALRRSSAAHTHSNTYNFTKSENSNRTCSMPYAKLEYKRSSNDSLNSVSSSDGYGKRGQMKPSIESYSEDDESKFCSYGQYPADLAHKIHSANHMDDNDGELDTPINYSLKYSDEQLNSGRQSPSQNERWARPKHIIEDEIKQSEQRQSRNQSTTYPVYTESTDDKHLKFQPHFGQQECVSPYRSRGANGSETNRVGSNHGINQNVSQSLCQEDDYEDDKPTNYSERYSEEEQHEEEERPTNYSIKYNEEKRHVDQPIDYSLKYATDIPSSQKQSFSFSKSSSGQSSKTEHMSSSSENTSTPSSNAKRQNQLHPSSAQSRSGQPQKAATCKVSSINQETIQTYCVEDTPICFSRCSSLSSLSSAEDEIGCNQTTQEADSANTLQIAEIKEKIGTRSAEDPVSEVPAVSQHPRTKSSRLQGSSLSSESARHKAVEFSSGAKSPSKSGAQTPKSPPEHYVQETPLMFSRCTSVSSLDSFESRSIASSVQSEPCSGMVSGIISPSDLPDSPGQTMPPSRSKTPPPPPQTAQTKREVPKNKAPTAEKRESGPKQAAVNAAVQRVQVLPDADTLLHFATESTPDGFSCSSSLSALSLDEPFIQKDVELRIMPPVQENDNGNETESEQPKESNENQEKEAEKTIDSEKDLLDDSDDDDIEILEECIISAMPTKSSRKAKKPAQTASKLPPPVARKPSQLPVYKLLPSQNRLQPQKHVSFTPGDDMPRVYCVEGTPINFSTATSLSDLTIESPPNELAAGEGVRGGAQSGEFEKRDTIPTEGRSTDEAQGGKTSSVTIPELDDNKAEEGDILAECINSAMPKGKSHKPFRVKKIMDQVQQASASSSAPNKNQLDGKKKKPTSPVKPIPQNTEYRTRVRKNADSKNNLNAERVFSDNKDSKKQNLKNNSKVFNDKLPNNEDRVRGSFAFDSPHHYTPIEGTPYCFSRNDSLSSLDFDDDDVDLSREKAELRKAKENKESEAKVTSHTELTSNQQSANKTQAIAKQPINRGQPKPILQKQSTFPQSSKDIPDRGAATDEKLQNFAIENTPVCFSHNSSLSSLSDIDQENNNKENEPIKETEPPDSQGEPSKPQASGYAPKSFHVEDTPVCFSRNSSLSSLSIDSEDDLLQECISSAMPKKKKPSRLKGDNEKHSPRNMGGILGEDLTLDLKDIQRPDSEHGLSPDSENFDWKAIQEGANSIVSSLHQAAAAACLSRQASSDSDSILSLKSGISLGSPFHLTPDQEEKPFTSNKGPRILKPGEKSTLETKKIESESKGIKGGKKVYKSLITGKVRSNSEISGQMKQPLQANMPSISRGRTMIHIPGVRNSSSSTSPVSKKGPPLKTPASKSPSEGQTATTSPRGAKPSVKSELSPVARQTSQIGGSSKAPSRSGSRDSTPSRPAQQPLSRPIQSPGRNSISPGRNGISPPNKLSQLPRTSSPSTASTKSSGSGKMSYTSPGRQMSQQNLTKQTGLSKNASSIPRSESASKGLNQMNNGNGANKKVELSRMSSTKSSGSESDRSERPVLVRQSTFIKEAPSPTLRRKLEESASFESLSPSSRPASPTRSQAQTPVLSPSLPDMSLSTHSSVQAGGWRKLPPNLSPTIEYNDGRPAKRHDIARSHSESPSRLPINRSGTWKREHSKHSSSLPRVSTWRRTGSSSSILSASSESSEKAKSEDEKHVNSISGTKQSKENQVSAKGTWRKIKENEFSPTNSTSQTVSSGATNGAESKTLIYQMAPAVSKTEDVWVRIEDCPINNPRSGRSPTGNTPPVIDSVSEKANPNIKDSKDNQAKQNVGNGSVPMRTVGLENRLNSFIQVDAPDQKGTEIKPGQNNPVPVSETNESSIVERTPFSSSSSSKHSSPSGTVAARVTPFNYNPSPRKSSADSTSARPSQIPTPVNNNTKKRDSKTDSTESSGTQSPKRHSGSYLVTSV
Procedure, shortened: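 Peptide in DMSO preincubated with protein 60 min at room temperature with shaking; probe added, then 60 min more. Controls: blank, tracer only, complex only. IC50 from dose-response curves, mean of three independent experiments.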

[2] = biological target: T1, Adenomatous polyposis coli protein; assay: Binding affinity to His-tagged APC (unknown origin) assessed as association constant by surface plasmon resonance assay
Procedure, shortened: (§1)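 His-APC amine-coupled to a CM5 chip (EDC/NHS; protein in 50 mM Hepes, 300 mM NaCl, 1 mM EDTA, pH 7.5); BSA reference cell. Peptides injected in 0.05 M Hepes pH 7.5 at 30 µL/min; dissociation 6 min; regeneration with glycine-HCl pH 2.0. Kinetic constants fitted to a 1:1 Langmuir model.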

[3] = biological target: T1, Adenomatous polyposis coli protein; assay: Binding affinity to His-tagged APC (unknown origin) assessed as dissociation constant by surface plasmon resonance assay; procedure, shortened: as §1
[4] = biological target: T1, Adenomatous polyposis coli protein; assay: Binding affinity to His-tagged APC (unknown origin) assessed as residence time by surface plasmon resonance assay; procedure, shortened: as §1
[5] = biological target: T1, Adenomatous polyposis coli protein; assay: Binding affinity to His-tagged APC (unknown origin) by surface plasmon resonance assay; procedure, shortened: as §1
[6] = biological target: T1, Adenomatous polyposis coli protein; assay: Reversible binding affinity to His-tagged APC (unknown origin) by surface plasmon resonance assay; procedure, shortened: as §1
[7] = biological target: T1, Adenomatous polyposis coli protein; assay: Binding affinity to APC (unknown origin) assessed as induction of blue shifts in fluorescence for APC-compound complexes at 35 uM incubate fro 30 mins by tryptophan fluorescence measurements assay
Procedure, shortened: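 APC protein (5 µM) alone or with peptide at 35 µM in 50 mM Hepes pH 7.5, 300 mM NaCl, 1 mM EDTA, 50 µL. Incubated 30 min at room temperature with gentle shaking. Tryptophan excited at 280 nm; emission scanned 300–500 nm. Run in triplicate.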

[8] = biological target: T1, Adenomatous polyposis coli protein; assay: Binding affinity to APC (unknown origin) assessed as association constant at 30 degC by ITC method
Procedure, shortened: (§2)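 ITC in 50 mM HEPES pH 7.5, 300 mM NaCl, 1 mM EDTA at 30 °C. Titrations were repeated three times. Kd, ΔG, ΔH and −TΔS are averages of the three independent experiments. L/P ratio gives sites per APC.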

[9] = biological target: T1, Adenomatous polyposis coli protein; assay: Binding affinity to APC (unknown origin) at 30 degC by ITC method; procedure, shortened: as §2
[10] = biological target: T1, Adenomatous polyposis coli protein; assay: Binding affinity to APC (unknown origin) at 37 degC by ITC method
Procedure, shortened: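 ITC at 37 °C in 50 mM HEPES pH 7.5, 300 mM NaCl, 1 mM EDTA. Titrations were repeated three times.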

[11] = biological target: T2, APC/Asef (Homo sapiens) (UniProt P25054+Q9NR80); assay: Inhibition of Flag-APC (303 to 876 residues) (unknown origin) /HA-Asef (170 to 632 residues) (unknown origin) interaction expressed in HEK293T cell lysates at 10 uM incubated for 2 hrs by coimmunoprecipitation assay
Procedure, shortened: (§3)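 HEK293T cells co-transfected with Flag-APC (303–876) and HA-Asef (170–632); lysed in RIPA after 24 h and lysate cleared. Supernatant incubated with compound (2 or 10 µM) or DMSO for 2 h at 4 °C, then anti-FLAG M2 gel overnight at 4 °C. Beads washed and proteins analysed by western blot (anti-HA, anti-Flag), single experiment.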

[12] = biological target: T1, Adenomatous polyposis coli protein; assay: Binding affinity to APC (unknown origin) assessed as intramolecular hydrogen bond formation by 1H nuclear magnetic resonance based hydrogen-deuterium-exchange assay
[13] = biological target: T2, APC/Asef (Homo sapiens); assay: Inhibition of Flag-APC (303 to 876 residues) (unknown origin) /HA-Asef (170 to 632 residues) (unknown origin) interaction expressed in HEK293T cell lysates incubated for 2 hrs by coimmunoprecipitation assay; procedure, shortened: as §3

Structure (SMILES): CC(C)C[C@H](NC(=O)[C@H](C)NC(=O)[C@H](CCC(=O)O)NC(=O)CNC(=O)[C@H](C)NC(=O)OCc1ccccc1)C(=O)N[C@@H](Cc1ccc(O)cc1)C(=O)N[C@@H](CCC(=O)O)C(N)=O (Cbz-AGEALYE-NH2)
pIC50 [1]: 5.96
K [2]: 1.92 ×10⁵ /M/s
K [3]: 8.2 ×10⁻² /s
TIME [4]: 0.00333 h
pKd [5]: 6.37
Activity [6]: Dose-dependent effect
Activity [7]: Active
K [8]: 4.71 ×10⁶ /M
pKd [9]: 6.68
pKd [10]: 5.74
inhibition [11]: Active

Structure (SMILES): C=C(Br)C[C@H](NC(=O)[C@H](CO)NC(=O)[C@H](CCC(=O)O)NC(=O)CNC(=O)[C@H](C)NC(=O)OCc1ccccc1)C(=O)N[C@@H](Cc1ccc(O)cc1)C(=O)N[C@@H](CCC(=O)O)C(N)=O (Cbz-AGES[X2]YE-NH2)
pIC50 [1]: 5.74

Structure (SMILES): CC(C)CC[C@H](NC(=O)[C@H](CO)NC(=O)[C@H](CCC(=O)O)NC(=O)CNC(=O)[C@H](C)NC(=O)OCc1ccccc1)C(=O)N[C@@H](Cc1ccc(O)cc1)C(=O)N[C@@H](CCC(=O)O)C(N)=O (Cbz-AGES[hLeu]YE-NH2)
pIC50 [1]: 6.08

Structure (SMILES): C[C@H](NC(=O)OCc1ccccc1)C(=O)NCC(=O)N[C@@H](CCC(=O)O)C(=O)N[C@@H](CO)C(=O)N[C@@H](CC(C)(C)C)C(=O)N[C@@H](Cc1ccc(O)cc1)C(=O)N[C@@H](CCC(=O)O)C(N)=O (Cbz-AGES[tBuAla]YE-NH2)
pIC50 [1]: 5.75

Structure (SMILES): CC(C)C[C@H](NC(=O)[C@H](Cc1ccc(O)cc1)NC(=O)[C@H](CCC(=O)O)NC(=O)CNC(=O)[C@H](C)NC(=O)OCc1ccccc1)C(=O)N[C@@H](Cc1ccc(O)cc1)C(=O)N[C@@H](CCC(=O)O)C(N)=O (Cbz-AGEYLYE-NH2)
pIC50 [1]: 5.26

Next, values leading:

pIC50 [1]: 6.60
K [2]: 3.05 ×10⁵ /M/s
K [3]: 6.7 ×10⁻² /s
TIME [4]: 0.00417 h
pKd [5]: 6.66
inhibition [6]: Dose-dependent effect
Activity [12]: Active
Activity [7]: Active
K [8]: 8.21 ×10⁷ /M
pKd [9]: 7.92
pKd [10]: 6.68
inhibition [13]: Dose-dependent effect
Structure (SMILES): CC(C)C[C@H](NC(=O)[C@H](CO)NC(=O)[C@H](CCC(=O)O)NC(=O)CNC(=O)[C@H](C)NC(=O)OCc1ccccc1)C(=O)N[C@@H](Cc1ccc(O)cc1)C(=O)N[C@@H](CCC(=O)O)C(N)=O (Cbz-AGESLYE-NH2)

pIC50 [1]: 3.89
Structure (SMILES): C[C@H](NC(=O)OCc1ccccc1)C(=O)NCC(=O)N[C@@H](CCC(=O)O)C(=O)N[C@@H](CO)C(=O)NC1(C(=O)N[C@@H](Cc2ccc(O)cc2)C(=O)N[C@@H](CCC(=O)O)C(N)=O)C[C@@H]2CC[C@H]1C2 (some centres undefined) (Cbz-AGES[X4]YE-NH2)

Kd [1]: Not Active
Structure (SMILES): C[C@H](NC(=O)OCc1ccccc1)C(=O)NCC(=O)N[C@@H](CCC(=O)O)C(=O)N1CCc2cc(C(=O)N[C@@H](Cc3ccc(O)cc3)C(=O)N[C@@H](CCC(=O)O)C(N)=O)sc2C1 (Cbz-AGE[X3]YE-NH2)
